From ChEMBL document CHEMBL1143971, “Synthesis, adenosine receptor binding and 3D-QSAR of 4-substituted 2-(2'-furyl)-1,2,4-triazolo[1,5-a]quinoxalines” (Bioorg Med Chem, 2008)

Legend:
Assay type in all cases: cell-based
[1] = molecular target: T1, Adenosine receptor A1 (Homo sapiens, UniProt P30542); test: Displacement of [3]DPCPX from human adenosine A1 receptor expressed in CHO cells
T1 sequence (P30542 whole entry): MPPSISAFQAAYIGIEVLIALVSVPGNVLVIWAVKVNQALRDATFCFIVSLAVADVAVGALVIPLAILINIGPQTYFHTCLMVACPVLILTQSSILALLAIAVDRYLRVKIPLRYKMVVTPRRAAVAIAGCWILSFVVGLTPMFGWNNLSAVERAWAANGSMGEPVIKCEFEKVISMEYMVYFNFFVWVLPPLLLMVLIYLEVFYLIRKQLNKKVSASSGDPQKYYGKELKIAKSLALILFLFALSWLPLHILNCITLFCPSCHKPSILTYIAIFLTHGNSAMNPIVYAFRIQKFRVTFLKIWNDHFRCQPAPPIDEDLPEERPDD
Summary of the method: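 Membranes (15 µg) incubated 60 min at 25 °C with 2 nM [3H]DPCPX in 20 mM Hepes, 100 mM NaCl, 10 mM MgCl2, 2 U/mL adenosine deaminase, pH 7.4, plus 6 test concentrations (0.1 nM–1 µM). Nonspecific binding defined with 10 µM (R)-PIA. Filtration on GF/C, 4 ice-cold washes, scintillation counting. Ki from IC50 via Cheng–Prusoff.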

[2] = molecular target: T2, Adenosine receptor A3 (Homo sapiens) (UniProt P0DMS8); test: Displacement of [3]NECA from human adenosine A3 receptor expressed in HeLa cells at 1 uM
T2 sequence (whole entry): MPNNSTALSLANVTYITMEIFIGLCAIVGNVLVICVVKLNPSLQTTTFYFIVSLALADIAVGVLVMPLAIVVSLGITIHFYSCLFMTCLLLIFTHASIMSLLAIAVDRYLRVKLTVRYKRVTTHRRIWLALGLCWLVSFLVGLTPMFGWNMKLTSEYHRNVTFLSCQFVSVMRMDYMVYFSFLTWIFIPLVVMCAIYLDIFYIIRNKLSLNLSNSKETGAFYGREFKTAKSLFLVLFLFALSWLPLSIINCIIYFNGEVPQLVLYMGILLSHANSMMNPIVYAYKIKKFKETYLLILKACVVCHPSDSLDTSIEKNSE
Summary of the method: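 At 1 µM test compound, 90 µg membranes were incubated with 30 nM [3H]NECA for 180 min at 25 °C in Tris/EDTA/5 mM MgCl2/adenosine deaminase buffer, pH 7.4. Nonspecific binding with 100 µM (R)-PIA. Result given as % displacement of specific binding.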

[3] = molecular target: T3, Adenosine receptor A2b (Homo sapiens) (UniProt P29275); test: Displacement of [3]DPCPX from human adenosine A2B receptor expressed in HEK293 cells at 1 uM
T3 sequence (whole entry): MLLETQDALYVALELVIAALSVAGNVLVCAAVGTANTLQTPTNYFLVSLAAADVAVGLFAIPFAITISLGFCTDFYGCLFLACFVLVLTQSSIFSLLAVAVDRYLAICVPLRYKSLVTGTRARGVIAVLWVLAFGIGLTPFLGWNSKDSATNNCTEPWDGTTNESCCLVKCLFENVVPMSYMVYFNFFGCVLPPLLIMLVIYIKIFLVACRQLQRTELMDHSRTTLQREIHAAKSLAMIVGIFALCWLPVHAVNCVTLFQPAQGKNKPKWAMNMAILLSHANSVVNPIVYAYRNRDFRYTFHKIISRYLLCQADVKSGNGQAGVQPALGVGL
Summary of the method: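 At 1 µM test compound: 18 µg membranes, 35 nM [3H]DPCPX, 30 min at 25 °C, Tris/EDTA/MgCl2/benzamidine/adenosine deaminase buffer pH 6.5. Nonspecific binding from 400 µM NECA. Value expressed as % displacement of specific binding, calculated from total, nonspecific and competed dpm.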

[4] = molecular target: T4, Adenosine receptor A2a (Homo sapiens, UniProt P29274); test: Displacement of [3]ZM241385 from human adenosine A2A receptor expressed in HeLa cells at 1 uM
T4 sequence (P29274 whole entry): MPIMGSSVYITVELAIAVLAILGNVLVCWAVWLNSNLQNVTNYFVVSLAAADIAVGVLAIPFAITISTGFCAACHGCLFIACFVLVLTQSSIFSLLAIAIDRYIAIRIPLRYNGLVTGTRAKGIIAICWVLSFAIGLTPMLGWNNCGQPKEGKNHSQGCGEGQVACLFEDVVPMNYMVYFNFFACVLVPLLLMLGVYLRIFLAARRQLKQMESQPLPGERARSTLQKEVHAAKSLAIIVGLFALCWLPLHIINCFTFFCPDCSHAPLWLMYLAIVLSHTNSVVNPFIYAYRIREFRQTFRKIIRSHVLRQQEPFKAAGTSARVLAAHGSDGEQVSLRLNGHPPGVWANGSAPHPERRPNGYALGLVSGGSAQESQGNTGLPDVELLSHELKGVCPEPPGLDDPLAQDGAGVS
Summary of the method: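 At 1 µM test compound: 10 µg membranes, 3 nM [3H]ZM241385, 30 min at 25 °C in Tris/EDTA/MgCl2/adenosine deaminase buffer, pH 7.4. Nonspecific binding from 50 µM NECA. Output is % displacement of specific binding, based on total and nonspecific dpm.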

[5] = molecular target: T5, Adenosine receptor A2b (Homo sapiens, UniProt P29275); test: Displacement of [3]DPCPX from human adenosine A2B receptor expressed in HEK293 cells
T5 sequence (P29275 whole entry): T3 sequence (whole entry)
Summary of the method: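 Membranes (18 µg) incubated 30 min at 25 °C with 35 nM [3H]DPCPX in 50 mM Tris-HCl, 1 mM EDTA, 10 mM MgCl2, 0.1 mM benzamidine, 2 U/mL adenosine deaminase, pH 6.5, plus six concentrations (0.1 nM–1 µM). Nonspecific binding defined with 400 µM NECA. GF/B filtration, six washes with Tris pH 6.5. Ki via Cheng–Prusoff.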

[6] = molecular target: T4, Adenosine receptor A2a; test: Displacement of [3]ZM241385 from human adenosine A2A receptor expressed in HeLa cells
Summary of the method: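 10 µg membranes, 3 nM [3H]ZM241385, 30 min at 25 °C in 50 mM Tris-HCl, 1 mM EDTA, 10 mM MgCl2, 2 U/mL adenosine deaminase, pH 7.4. Six test concentrations (0.1 nM–1 µM). Nonspecific binding from 50 µM NECA. GF/C filtration, four ice-cold washes, scintillation counting. Ki via Cheng–Prusoff.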

[7] = molecular target: T6, Adenosine receptor A3 (Homo sapiens, UniProt P0DMS8); test: Displacement of [3]NECA from human adenosine A3 receptor expressed in HeLa cells
T6 sequence (P0DMS8 whole entry): T2 sequence (whole entry)
Summary of the method: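 90 µg membranes, 30 nM [3H]NECA, 180 min at 25 °C in 50 mM Tris-HCl, 1 mM EDTA, 5 mM MgCl2, 2 U/mL adenosine deaminase, pH 7.4. Test compound at six concentrations (0.1 nM–1 µM). Nonspecific binding with 100 µM (R)-PIA. GF/B filtration, six washes, scintillation counting. Ki = IC50/(1 + C/KD).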

[8] = molecular target: T7, Adenosine receptor A1 (Homo sapiens) (UniProt P30542); test: Displacement of [3]DPCPX from human adenosine A1 receptor expressed in CHO cells at 1 uM
T7 sequence (whole entry): T1 sequence (P30542 whole entry)
Summary of the method: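 Single-point competition at 1 µM test compound: 15 µg membranes, 2 nM [3H]DPCPX, 60 min at 25 °C, Hepes/NaCl/MgCl2/adenosine deaminase buffer pH 7.4. 10 µM (R)-PIA for nonspecific binding. % displacement = (total binding − dpm)×100/(total − nonspecific).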

| Compound | Ki [1] [nM] | inhibition [2] [%] | inhibition [3] [%] | inhibition [4] [%] | Ki [5] [nM] | Ki [6] [nM] | Ki [7] [nM] | inhibition [8] [%] |
| --- | --- | --- | --- | --- | --- | --- | --- | --- |
| O=C(Nc1nc2ccccc2n2nc(-c3ccco3)nc12)c1cccs1 | 50.1 | 52 | 21 | 10 |  |  |  |  |
| c1coc(CNc2nc3ccccc3n3nc(-c4ccco4)nc23)c1 | 33.1 | 57.3 |  |  | 1740 | 490 |  |  |
| O=C(Nc1nc2ccccc2n2nc(-c3ccco3)nc12)c1ccco1 | 200 |  |  |  | 2510 | 398 | 251 |  |
| OCCN1CCN(c2nc3ccccc3n3nc(-c4ccco4)nc23)CC1 |  | 24 | 3 | 12 |  |  |  | 24.5 |
| c1ccc(COc2nc3ccccc3n3nc(-c4ccco4)nc23)cc1 |  |  | 3 | 38 |  |  | 1550 | 13.8 |
| c1ccc(CCNc2nc3ccccc3n3nc(-c4ccco4)nc23)cc1 | 93.3 |  | 46 |  |  | 51.3 | 372 |  |
| c1ccc(CNc2nc3ccccc3n3nc(-c4ccco4)nc23)cc1 | 102 | 32.6 | 24 |  |  | 302 |  |  |
| O=C(Cc1ccccc1)Nc1nc2ccccc2n2nc(-c3ccco3)nc12 | 63.1 |  |  |  | 251 | 158 | 100 |  |
| c1coc(-c2nc3c(OCc4ccoc4)nc4ccccc4n3n2)c1 | 537 |  |  |  | 145 | 575 | 676 |  |
| O=C(CCc1ccccc1)Nc1nc2ccccc2n2nc(-c3ccco3)nc12 | 12.6 |  |  |  | 501 | 63.1 | 126 |  |
| c1coc(COc2nc3ccccc3n3nc(-c4ccco4)nc23)c1 |  |  | 3 | 8 |  |  | 66.1 | 55.1 |
| c1ccc(Nc2nc3ccccc3n3nc(-c4ccco4)nc23)cc1 | 45.7 | 71.7 | 49 |  |  | 64.6 |  |  |
| c1coc(-c2nc3c(N4CCNCC4)nc4ccccc4n3n2)c1 |  | 26.7 | 4 | 7 |  |  |  | 12.3 |

Results, then the compound that gave them:

| Ki [1] [nM] | inhibition [2] [%] | inhibition [3] [%] | inhibition [4] [%] | Ki [5] [nM] | Ki [6] [nM] | Ki [7] [nM] | inhibition [8] [%] | Compound |
| --- | --- | --- | --- | --- | --- | --- | --- | --- |
| 3720 | 69 | 34 | 38 |  |  |  |  | CCOc1nc2ccccc2n2nc(-c3ccco3)nc12 |
| 3.16 |  |  |  | 123 | 63.1 | 30.2 |  | OCCNc1nc2ccccc2n2nc(-c3ccco3)nc12 |
| 5.62 |  |  |  | 13.2 | 11.2 | 331 |  | Nc1nc2ccccc2n2nc(-c3ccco3)nc12 |
| 331 | 57.4 | 28 |  |  | 398 |  |  | COc1nc2ccccc2n2nc(-c3ccco3)nc12 |
| 135 | 10.4 |  |  | 2400 | 398 |  |  | CCN(CC)c1nc2ccccc2n2nc(-c3ccco3)nc12 |
| 3.98 |  |  |  | 67.6 | 47.9 | 22.9 |  | CC(O)CNc1nc2ccccc2n2nc(-c3ccco3)nc12 (centres undefined) |
| 112 |  |  |  | 251 | 200 | 251 |  | CC(=O)Nc1nc2ccccc2n2nc(-c3ccco3)nc12 |
|  | 50.7 | 17 |  |  | 309 |  | 31.1 | CN(C)c1nc2ccccc2n2nc(-c3ccco3)nc12 |
| 58.9 | 51.7 | 46 |  |  | 110 |  |  | OCCN(CCO)c1nc2ccccc2n2nc(-c3ccco3)nc12 |
| 575 | 55.3 | 22 | 20 |  |  |  |  | COC(CNc1nc2ccccc2n2nc(-c3ccco3)nc12)OC |
| 302 |  | 32 |  |  | 3090 | 437 |  | COCCNc1nc2ccccc2n2nc(-c3ccco3)nc12 |
| 141 | 43 | 34 | 57 |  |  |  |  | NCC(O)CNc1nc2ccccc2n2nc(-c3ccco3)nc12 (centres undefined) |
| 74.1 | 82 |  |  | 427 | 372 |  |  | COCCCNc1nc2ccccc2n2nc(-c3ccco3)nc12 |
